Results from different studies.
Each line is one published result; the experiments were not run side by side.
Target: Ephrin type-A receptor 2 (EPHA2, Homo sapiens, UniProt P29317)

SMILES	observed	action	method	tested at	endpoint	result
C=CC(=O)N1CCC[C@@H](n2nc(-c3ccc(Oc4ccccc4)cc3)c3c(N)ncnc32)C1	enzyme activity	inhibitor	–	1 µM	inhibition	4%
Cc1cc(O)c(-c2ccc([C@@H](C)CN(C)C)cc2)c2c1[nH]c(=O)c1sccc12	cell-free assay	inhibitor	–	0.1 µM	inhibition	-2.28%
CCCCC(=O)Nc1ccc(-c2ccc3ncn(CCC)c(=O)c3c2)cn1	binding	–	competition with immobilised ligand	0.5 µM	remaining binding	100%
COc1ccc2[nH]c3c4[nH]c5ccc(OC)cc5c4c4c(c3c2c1)C(=O)NC4=O	binding	–	competition with immobilised ligand	1 µM	remaining binding	85%
N#Cc1ccc(NC(=O)Nc2ccccc2)cc1	cell-free assay	–	competition with immobilised ligand	25 µM	remaining binding	100%
C=CC(=O)N1CCC([C@@H]2CCNc3c(C(N)=O)c(-c4ccc(Oc5ccccc5)cc4)nn32)CC1	cell-free assay	–	–	1 µM	inhibition	10%
COc1ccc2oc(-c3ccc4nc(N)oc4c3)c/c(=N\c3ccccc3NC(=O)CCN)c2c1	binding	–	–	1 µM	remaining binding	99%
C1=C/COCc2cc(ccc2OCCN2CCCC2)Nc2nccc(n2)-c2cccc(c2)COC/1	binding	–	–	0.1 µM	remaining binding	100%
Cc1ccc(NC(=O)c2ccnc(C(F)(F)F)c2)cc1-c1cc(OCCO)nc(N2CCOCC2)c1	binding	–	competition with immobilised ligand	1 µM	remaining binding	63%
C#Cc1cnc(Nc2ccnc(CO)c2)nc1Nc1ccccc1S(C)(=O)=NC#N (stereo not shown)	cell-free assay	–	–	1 µM	remaining signal	70%
